{"source": "ChEMBL document CHEMBL4619801", "about": "“Discovery of Phthalazinone Derivatives as Novel Hepatitis B Virus Capsid Inhibitors” (J Med Chem, 2020)", "key": {"[1]": {"assay": "Cmax in Sprague-Dawley rat at 20 mg/kg, po dosed as single administration", "format": "ADME, organism-based", "design": "dose 20 mg/kg, route oral", "settings": "in vivo; call rule not given here"}, "[2]": {"assay": "Drug metabolism in mouse liver microsomes assessed as compound level by measuring UV-area of metabolite-M2 at 3 uM in presence of NADPH incubated for 60 mins by UPLC-UV/QTOF MS analysis", "format": "ADME, Microsome", "settings": "1 h", "in_short": "(§1)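 Each incubation held liver microsomes (human, monkey, dog, rat or mouse) at 0.5 mg/mL with 3.0 μM compound in 100 mM potassium phosphate, pH 7.4. After 3 min prewarming at 37 °C, the reaction was started with 1 mM NADPH. It was stopped at 60 min with ice-cold acetonitrile. Parent remaining and metabolites were judged from relative UV area.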"}, "[3]": {"assay": "Drug metabolism in human liver microsomes at 3 uM in presence of NADPH incubated for 60 mins by UPLC-UV/QTOF MS analysis relative to control", "format": "ADME, Microsome", "settings": "read-out: Drug metabolism", "in_short": "as §1"}, "[4]": {"assay": "Drug metabolism in rat liver microsomes assessed as compound level by measuring LC-MS area at 3 uM in presence of NADPH incubated for 60 mins by UPLC-UV/QTOF MS analysis", "format": "ADME, Microsome", "settings": "1 h", "in_short": "as §1"}, "[5]": {"assay": "Drug metabolism in mouse liver microsomes assessed as compound level by measuring UV-area at 3 uM in presence of NADPH incubated for 60 mins by UPLC-UV/QTOF MS analysis", "format": "ADME, Microsome", "settings": "1 h", "in_short": "as §1"}, "[6]": {"test_system": "Hepatitis B virus", "assay": "Antiviral activity against HBV infected in human HepG2.2.15 cells assessed as reduction in cytoplasmic HBV-DNA replication incubated for 8 days by real-time PCR analysis", "format": "functional, organism-based", "settings": "HepG2 2.2.15, 192 h"}, "[7]": {"assay": "AUC (0 to t) in Sprague-Dawley rat at 2 mg/kg, iv dosed as single administration", "format": "ADME, organism-based", "settings": "in vivo"}, "[8]": {"assay": "Drug metabolism in human liver microsomes assessed as compound level by measuring LC-MS area at 3 uM in presence of NADPH incubated for 60 mins by UPLC-UV/QTOF MS analysis", "format": "ADME, Microsome", "settings": "1 h", "in_short": "as §1"}, "[9]": {"assay": "Half life in Sprague-Dawley rat at 20 mg/kg, po dosed as single administration", "format": "ADME, organism-based", "settings": "in vivo"}, "[10]": {"assay": "Drug level in CD1 mouse liver at 20 mg/kg, po dosed as single administration measured up to 24 hrs", "format": "ADME, organism-based", "settings": "in vivo", "in_short": "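ICR (CD-1) mice were dosed orally at 20 mg/kg. At set times (1, 3, 8 and 24 h), blood was taken from the heart and portal vein under isoflurane anesthesia and spun to plasma. Livers were removed after portal vein perfusion, rinsed in saline, weighed and homogenized in saline (5 mL/g). Samples were analysed by UPLC–MS/MS in positive electrospray mode.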"}}}
{"smiles": "Cc1cc(-c2ccc(F)nc2F)nn(Cc2ccc(Cl)cc2)c1=O", "values": [{"measurement": "Cmax", "setting": "[1]", "result": 352, "unit": "ng/mL"}, {"measurement": "Activity", "setting": "[2]", "result": 15.4, "unit": "×10³ No_unit"}, {"measurement": "metabolised at 1 h, 3 µM", "setting": "[3]", "result": 34, "unit": "%"}, {"measurement": "Activity", "setting": "[4]", "result": 7.4, "unit": "×10³ No_unit"}, {"measurement": "Activity", "setting": "[5]", "result": "< 5", "unit": "×10³ No_unit"}, {"measurement": "IC50", "setting": "[6]", "result": 98, "unit": "nM"}, {"measurement": "AUC(0-t)", "setting": "[7]", "result": 428, "unit": "ng·h/mL"}, {"measurement": "Activity", "setting": "[8]", "result": 13.5, "unit": "×10³ No_unit"}, {"measurement": "half-life", "setting": "[9]", "result": 2.96, "unit": "h"}, {"measurement": "Drug uptake", "setting": "[10]", "result": "Not Active"}]}
